{"data": "Experimental data of several laboratories", "target": "Mu-type opioid receptor (OPRM1, Homo sapiens, UniProt P35372)", "note": "Lines come from different studies, so protocols differ."}
{"SMILES": "CC(CCc1ccc(O)cc1)NCCc1ccc(O)c(O)c1 (stereo not shown)", "assay": "ligand displacement, radioligand", "endpoint": "IC50", "value": "1660 nM"}
{"SMILES": "c1ccc([C@]2(CCN[C@H]3CCOc4ccccc43)CCOC3(CCCC3)C2)nc1", "assay": "cAMP, agonist, luciferase", "endpoint": "EC50", "value": "1.6 nM"}
{"SMILES": "CN[C@]1(c2ccccc2Cl)CCCCC1=O", "assay": "ligand displacement, radioligand", "endpoint": "Ki", "value": "3000 nM"}
{"SMILES": "CCCCCCCCC[C@@H]1CC(=O)NCC(=O)N[C@H](Cc2ccc(O)cc2)C(=O)NCC(=O)N[C@@H](Cc2ccccc2)C(=O)O1", "assay": "ligand displacement, radioligand", "endpoint": "Ki", "value": "6400 nM"}
{"SMILES": "CCCCC/C=C\\C/C=C\\C/C=C\\CCCCC(=O)O", "assay": "ligand displacement, radioligand", "setting": "cell membranes", "endpoint": "Ki", "value": "22700 nM"}
{"SMILES": "Cc1cc(O)cc(C)c1C[C@H](N)C(=O)N1Cc2ccccc2C[C@H]1C(=O)NCC(=O)NCc1ccc([N+](=O)[O-])cc1", "assay": "ligand displacement, radioligand", "setting": "cell membranes", "endpoint": "Ki", "value": "4.5 nM"}
{"SMILES": "CC(=O)Nc1ccccc1-c1cnc2c(c1)C[C@@]1(OCCCc3ccccc3)[C@H]3Cc4ccc(O)c5c4[C@@]1(CCN3CC1CC1)[C@H]2O5", "assay": "cell-free assay", "endpoint": "Ki", "value": "141 nM"}
{"SMILES": "CC(NCCc1ccc(O)cc1)C(O)c1ccc(O)cc1 (stereo not shown)", "assay": "ligand displacement", "endpoint": "IC50", "value": "9180 nM"}
{"SMILES": "COc1ccc2c(c1)[C@]13CCCC[C@@H]1[C@H](C2)N(C)CC3", "assay": "ligand displacement, radioligand", "endpoint": "IC50", "value": "1700 nM"}
{"SMILES": "Cc1cc(O)cc(C)c1C[C@H](N)C(=O)N1Cc2ccccc2C[C@@H]1C(=O)NCC(=O)NCc1ccccc1", "assay": "ligand displacement, radioligand", "setting": "cell membranes", "endpoint": "Ki", "value": "0.068 nM"}
{"SMILES": "CC(CCc1ccccc1)NC(C)C(O)c1ccc(O)cc1 (stereo not shown)", "assay": "ligand displacement, radioligand", "endpoint": "IC50", "value": "9950 nM"}
{"SMILES": "Oc1ccc2c3c1O[C@H]1c4ncc(-c5ccccc5)cc4C[C@@]4(OCCCc5cccnc5)[C@@H](C2)N(CC2CC2)CC[C@]314", "assay": "cell-free assay", "endpoint": "Ki", "value": "3.96 nM"}
{"SMILES": "Cc1ccc(CNC(=O)CNC(=O)[C@@H]2Cc3ccccc3CN2C(=O)[C@@H](N)Cc2c(C)cc(O)cc2C)cc1", "assay": "ligand displacement, radioligand", "setting": "cell membranes", "endpoint": "Ki", "value": "3.7 nM"}
